For orientation: IC50 means the concentration needed to halve the response being measured.

≈ marks a conversion by molar mass, not a printed value.

The test system of data set [1] is breast cancer cells MDA-MB-231. Put plainly: MTT cell growth assay, MDA-MB-231. Type of data set: cell-based. The following applies: MDA-MB-231 cells, 72 h treatment. Summed up:
(§1)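 Cells grown at 37°C under humidified 5% CO2. BxPC-3 and MDA-MB-231 were in DMEM with 10% FBS, and PC3 was in RPMI with 10% FBS. Lines were STR-authenticated. Cells were seeded in 96-well plates and dosed 24 h after seeding. After 72 h, MTT 0.5 mg/ml was added for 2 h at 37°C. Medium was replaced with DMSO for 30 min at room temperature before reading absorbance. Eight replicate wells per treatment; each experiment run at least three times.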
A general note: Formazan colour is commonly taken as a measure of viable cells.

The conditions of data set [2]: pancreas of mice; cited from earlier work.
Data set [3] is described as follows: Water solubility study of CDF and CDF-β-cyclodextrin complexes. Format: physicochemical. The following applies: distilled water, ambient temperature, shaken 2 h, UV 365 nm. In outline: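 The complex was made by kneading the components at 2:1 molar ratio in alcohol/water for 1 h. It was dried at 45°C for 24 h, powdered and sieved (#80). Excess test compound or complex was dispersed in 25 ml distilled water and shaken 2 h at ambient temperature to equilibrium. Solutions were passed through a 0.22-μm filter and diluted with methanol. Absorbance was read at 365 nm.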

Data set [4] concerns prostate cancer cells PC3. Put plainly: MTT cell growth assay, PC3. Format: cell-based. The following applies: 72 h treatment. In outline:
as §1

A short description of data set [5]: Pharmacokinetics and tissue distribution. Type of data set: in vivo. The following applies: mice, single i.v. dose CDF 5.0 mg/mice, at 2 h. In outline:
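Female ICR-SCID mice, 8–10 weeks old, were starved overnight. Each received a single i.v. dose: test compound 5.0 mg/mouse, or its β-cyclodextrin 1:2 complex at 12.5 mg/mouse (5.0 mg equivalent). Vehicle was 1:1 ethanol/polysorbate 80 diluted tenfold with 5% glucose. About 200 μL blood was taken by cardiac puncture for serum. Pancreas was PBS-washed, blotted and weighed. Samples were stored at −80°C and quantified by validated LC-MS/MS.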

Data set [6] relates to pancreatic cancer cells BxPC-3. Put plainly: MTT cell growth assay, BxPC-3. Format: cell-based. To be noted: BxPC-3 cells, 72 h treatment. In outline:
as §1

The nature of data set [7]: Phase solubility analysis. Type of data set: physicochemical. The following applies: in presence of β-cyclodextrin 0-20 mM, water, 30 ± 2°C, 72 h.

For the compound `COc1cc(/C=C/C(=O)C(=Cc2ccc(F)c(F)c2)C(=O)/C=C/c2ccc(O)c(OC)c2)ccc1O` [CDF, 3,4-difluorobenzo curcumin], the half-inhibitory concentration (IC50) in data set [1] amounted to 325 nM; in data set [4], 260 nM; in data set [6] it was 350 nM. The “levels in pancreas relative to curcumin” value in data set [2] is 10 times. The compound further yielded a water solubility in data set [3] of 14 µg/mL (≈ 28.4 µM). The concentration in pancreas in data set [5] is ~ 300 ng/g. In addition, in data set [5], the concentration in serum is given as ~ 6 ng/ml. In addition, the “phase solubility diagram type” value in data set [7] is listed as “AN type”.

These data come from publication PMC3868989 (Pharmaceutical research, 2012).
